How the values were obtained:
Enterobacter cloacae [1] = experiment: Antibacterial activity against aminoglycoside-resistant Enterobacter cloacae expressing AAC(6')-1 by broth microdilution method; format: functional
How it was run: (§1)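 Clinical aminoglycoside-resistant isolates were each carrying a single aminoglycoside-modifying enzyme. […] MICs were determined by CLSI broth microdilution.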

Pseudomonas aeruginosa [2] = experiment: Antibacterial activity against wild type Pseudomonas aeruginosa expressing efflux pump by broth microdilution method; format: functional
How it was run: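 MIC was determined by CLSI broth microdilution, read in μg/ml. The strain came from a 25-strain screening panel with diverse aminoglycoside resistance mechanisms. The panel included strains with changes in permeability or efflux, key aminoglycoside-modifying enzymes and an armA methyltransferase strain.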

[3] = tested on: Staphylococcus epidermidis; experiment: Antibacterial activity against aminoglycoside-resistant Staphylococcus epidermidis expressing APH(2'') + AAC(6')-1 by broth microdilution method; format: functional; how it was run: as §1
Escherichia coli [4] = experiment: Antibacterial activity against Escherichia coli by broth microdilution method; format: functional
How it was run: (§2)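 MICs were determined by CLSI broth microdilution against clinical isolate panels that included aminoglycoside-resistant isolates. […] MIC90 was derived per group and not calculated when n was <10. Imipenem, ceftobiprole, ciprofloxacin and tigecycline MICs were also determined for the resistant isolates.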

Staphylococcus aureus [5] = experiment: microbe, parasite or virus in culture; details: ATCC 29213
Pseudomonas aeruginosa [6] = experiment: Antibacterial activity against Pseudomonas aeruginosa expressing ANT(4')-2 by broth microdilution method; format: functional
How it was run: (§3)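 MICs were measured by broth microdilution following CLSI guidance. The strains formed a 25-strain screening panel with diverse aminoglycoside resistance mechanisms. The panel included Gram-negative and S. aureus strains carrying key aminoglycoside-modifying enzymes, strains with altered permeability or efflux, and an armA ribosomal methyltransferase strain.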

Staphylococcus aureus [7] = experiment: microbe, parasite or virus in culture
Pseudomonas aeruginosa [8] = experiment: Antibacterial activity against Pseudomonas aeruginosa by broth microdilution method; format: functional; how it was run: as §2
Pseudomonas aeruginosa [9] = experiment: Antibacterial activity against aminoglycoside-resistant Pseudomonas aeruginosa expressing ANT(2'')-1 by broth microdilution method; format: functional; how it was run: as §1
Acinetobacter baumannii = experiment: Antibacterial activity against aminoglycoside-resistant Acinetobacter baumannii expressing ANT(2'')-1 by broth microdilution method; format: functional; how it was run: as §1
Pseudomonas aeruginosa [10] = experiment: Antibacterial activity against aminoglycoside-resistant Pseudomonas aeruginosa expressing AAC(6')-2 by broth microdilution method; format: functional; how it was run: as §1
Escherichia coli [11] = experiment: Antibacterial activity against aminoglycoside-resistant Escherichia coli expressing ANT(2'')-I by broth microdilution method
[12] = tested on: Staphylococcus epidermidis; experiment: Antibacterial activity against aminoglycoside-resistant Staphylococcus epidermidis expressing APH(3')-3 by broth microdilution method; format: functional
Acinetobacter = experiment: Antibacterial activity against aminoglycoside-resistant Acinetobacter spp. expressing APH(3')-6 by broth microdilution method; format: functional; how it was run: as §1
Klebsiella pneumoniae [13] = experiment: Antibacterial activity against aminoglycoside-resistant Klebsiella pneumoniae expressing AAC(3)-4 by broth microdilution method; format: functional; how it was run: as §1
Escherichia coli [14] = experiment: Antibacterial activity against aminoglycoside-resistant Escherichia coli expressing ANT(2'')-1 by broth microdilution method; format: functional; how it was run: as §1
Escherichia coli [15] = experiment: Antibacterial activity against aminoglycoside-resistant Escherichia coli expressing AAC(3)-2 by broth microdilution method; format: functional; how it was run: as §1
Citrobacter = experiment: Antibacterial activity against Citrobacter spp. by broth microdilution method; format: functional; how it was run: as §2
[16] = tested on: Staphylococcus epidermidis; experiment: Antibacterial activity against aminoglycoside-resistant Staphylococcus epidermidis expressing ANT(4',4'')-2 by broth microdilution method; format: functional; how it was run: as §1
Klebsiella aerogenes [17] = experiment: Antibacterial activity against aminoglycoside-resistant Enterobacter aerogenes expressing AAC(6')-1 by broth microdilution method; format: functional; how it was run: as §1
Pluralibacter gergoviae = experiment: Antibacterial activity against aminoglycoside-resistant Enterobacter gergoviae expressing ANT(2'')-I by broth microdilution method
Enterobacter cloacae [18] = experiment: Antibacterial activity against aminoglycoside-resistant Enterobacter cloacae expressing ANT(2'')-I by broth microdilution method
Klebsiella pneumoniae [19] = experiment: Antibacterial activity against aminoglycoside-resistant Klebsiella pneumoniae expressing AAC(3)-1 by broth microdilution method; format: functional; how it was run: as §1
Serratia marcescens [20] = experiment: Antibacterial activity against aminoglycoside-resistant Serratia marcescens expressing ANT(2''), AAC(6') by broth microdilution method; format: functional; how it was run: as §3
Staphylococcus aureus [21] = experiment: Antibacterial activity against aminoglycoside-resistant Staphylococcus aureus expressing APH(2'') + AAC(6') by broth microdilution method; format: functional; how it was run: as §3
Pseudomonas aeruginosa [22] = experiment: Antibacterial activity against Pseudomonas aeruginosa expressing AAC(3)-1 by broth microdilution method; format: functional
Staphylococcus sp. = experiment: Antibacterial activity against Staphylococcus spp. by broth microdilution method; format: functional; how it was run: as §2
[23] = tested on: Acinetobacter calcoaceticus; experiment: Antibacterial activity against aminoglycoside-resistant Acinetobacter calcoaceticus expressing AAC(6')-1 by broth microdilution method; format: functional; how it was run: as §1
[24] = Antibacterial activity against indole positive Proteae by broth microdilution method; format: functional; how it was run: as §2
Klebsiella pneumoniae [25] = experiment: Antibacterial activity against aminoglycoside-resistant Klebsiella pneumoniae expressing AAC(6')-1 by broth microdilution method; format: functional; how it was run: as §1
Klebsiella pneumoniae [26] = experiment: Antibacterial activity against aminoglycoside-resistant Klebsiella pneumoniae expressing ANT(2'')-I by broth microdilution method
Klebsiella pneumoniae [27] = experiment: Antibacterial activity against Klebsiella pneumoniae ATCC 10031 by broth microdilution method; format: functional; how it was run: as §3
Citrobacter freundii = experiment: Antibacterial activity against aminoglycoside-resistant Citrobacter freundii expressing AAC(6')-1 by broth microdilution method; format: functional; how it was run: as §1
Escherichia coli [28] = experiment: Antibacterial activity against aminoglycoside-resistant Escherichia coli expressing AAC(6')-1 by broth microdilution method; format: functional; how it was run: as §1
Staphylococcus aureus [29] = experiment: microbe, parasite or virus in culture; remark: listed apart in the source
Serratia sp. = experiment: Antibacterial activity against Serratia spp. by broth microdilution method; format: functional; details: Serratia sp. (in: enterobacteria); how it was run: as §2
Klebsiella oxytoca [30] = experiment: Antibacterial activity against aminoglycoside-resistant Klebsiella oxytoca expressing AAC(6')-1 by broth microdilution method; format: functional; how it was run: as §1
Escherichia coli [31] = experiment: Antibacterial activity against aminoglycoside-resistant Escherichia coli expressing APH(3')-1b by broth microdilution method
Serratia marcescens [32] = experiment: Antibacterial activity against aminoglycoside-resistant Serratia marcescens expressing ANT(2'')-I by broth microdilution method
Pseudomonas aeruginosa [33] = experiment: Antibacterial activity against Pseudomonas aeruginosa ATCC 27853 by broth microdilution method; format: functional
Serratia liquefaciens = experiment: Antibacterial activity against aminoglycoside-resistant Serratia liquefaciens expressing AAC(3)-2 by broth microdilution method; format: functional; how it was run: as §1
Klebsiella aerogenes [34] = experiment: Antibacterial activity against aminoglycoside-resistant Enterobacter aerogenes expressing AAC(3)-2 by broth microdilution method; format: functional; how it was run: as §1
Escherichia coli [35] = experiment: Antibacterial activity against Escherichia coli ATCC 25922 by broth microdilution method; format: functional; how it was run: as §3
Proteus mirabilis = experiment: Antibacterial activity against Proteus mirabilis by broth microdilution method; format: functional; how it was run: as §2
Acinetobacter sp. = experiment: Antibacterial activity against Acinetobacter spp. by broth microdilution method; format: functional; how it was run: as §2
Klebsiella oxytoca [36] = experiment: Antibacterial activity against aminoglycoside-resistant Klebsiella oxytoca expressing AAC(3)-2 by broth microdilution method; format: functional; how it was run: as §1

NCC[C@H](O)C(=O)N[C@@H]1C[C@H](N)[C@@H](O[C@H]2O[C@H](CN)[C@@H](O)[C@H](O)[C@H]2O)[C@H](O)[C@H]1O[C@H]1O[C@H](CO)[C@@H](O)[C@H](N)[C@H]1O [AMIKACIN]
0.5 µg/mL: MIC (Klebsiella pneumoniae [27]) | MIC (Escherichia coli [31])
14 µg/mL: MIC (Pseudomonas aeruginosa [10])
64 µg/mL: MIC (Staphylococcus aureus [21]) | MIC90 (Proteus mirabilis)
13 µg/mL: MIC [16]
16 µg/mL: MIC50 (Escherichia coli [4]) | MIC50 (Pseudomonas aeruginosa [8]) | MIC (Acinetobacter baumannii) | MIC50 (Staphylococcus sp.)
8 µg/mL: MIC (Pseudomonas aeruginosa [9]) | MIC (Serratia marcescens [20]) | MIC50 [24] | MIC50 (Serratia sp.) | MIC50 (Proteus mirabilis)
4 µg/mL: MIC (Pseudomonas aeruginosa [2]) | MIC (Staphylococcus aureus [5]) | MIC [12] | MIC (Escherichia coli [14]) | MIC (Escherichia coli [15]) | MIC (Klebsiella pneumoniae [19]) | MIC (Pseudomonas aeruginosa [22]) | MIC (Serratia liquefaciens) | MIC (Klebsiella aerogenes [34]) | MIC (Klebsiella oxytoca [36])
2 µg/mL: MIC (Staphylococcus aureus [7]) | MIC (Escherichia coli [11]) | MIC (Klebsiella pneumoniae [13]) | MIC (Pluralibacter gergoviae) | MIC (Enterobacter cloacae [18]) | MIC (Klebsiella pneumoniae [26]) | MIC (Serratia marcescens [32]) | MIC (Pseudomonas aeruginosa [33]) | MIC (Escherichia coli [35])
30 µg/mL: MIC (Enterobacter cloacae [1]) | MIC (Klebsiella aerogenes [17]) | MIC (Klebsiella pneumoniae [25]) | MIC (Citrobacter freundii) | MIC (Escherichia coli [28]) | MIC (Klebsiella oxytoca [30])
> 64 µg/mL: MIC90 (Pseudomonas aeruginosa [8]) | MIC (Acinetobacter) | MIC90 (Staphylococcus sp.) | MIC (Staphylococcus aureus [29]) | MIC50 (Acinetobacter sp.) | MIC90 (Acinetobacter sp.)
32 µg/mL: MIC90 (Escherichia coli [4]) | MIC (Pseudomonas aeruginosa [6]) | MIC50 (Citrobacter) | MIC [23]
18 µg/mL: MIC [3]

CN[C@@H]1[C@@H](O)[C@@H](O[C@@H]2[C@@H](O)[C@H](O[C@H]3OC(CNCCO)=CC[C@H]3N)[C@@H](N)C[C@H]2NC(=O)[C@@H](O)CCN)OC[C@]1(C)O [PLAZOMICIN]
3 µg/mL: MIC (Pseudomonas aeruginosa [9])
1 µg/mL: MIC (Enterobacter cloacae [1]) | MIC [3] | MIC50 (Escherichia coli [4]) | MIC (Staphylococcus aureus [5]) | MIC (Escherichia coli [11]) | MIC [12] | MIC (Acinetobacter) | MIC (Klebsiella pneumoniae [13]) | MIC (Escherichia coli [14]) | MIC (Escherichia coli [15]) | MIC [16] | MIC (Klebsiella aerogenes [17]) | MIC (Pluralibacter gergoviae) | MIC (Enterobacter cloacae [18]) | MIC (Klebsiella pneumoniae [19]) | MIC50 (Staphylococcus sp.) | MIC (Klebsiella pneumoniae [25]) | MIC (Klebsiella pneumoniae [26]) | MIC (Citrobacter freundii) | MIC (Escherichia coli [28]) | MIC (Staphylococcus aureus [29]) | MIC50 (Serratia sp.) | MIC (Klebsiella oxytoca [30]) | MIC (Serratia marcescens [32]) | MIC (Serratia liquefaciens) | MIC (Klebsiella aerogenes [34]) | MIC (Escherichia coli [35]) | MIC (Klebsiella oxytoca [36])
6 µg/mL: MIC (Pseudomonas aeruginosa [10])
32 µg/mL: MIC90 (Acinetobacter sp.)
8 µg/mL: MIC50 (Pseudomonas aeruginosa [8]) | MIC (Pseudomonas aeruginosa [22]) | MIC50 [24] | MIC90 (Proteus mirabilis)
2 µg/mL: MIC90 (Escherichia coli [4]) | MIC (Acinetobacter baumannii) | MIC (Serratia marcescens [20]) | MIC90 (Staphylococcus sp.) | MIC [23] | MIC (Pseudomonas aeruginosa [33])
16 µg/mL: MIC50 (Acinetobacter sp.)
64 µg/mL: MIC90 (Pseudomonas aeruginosa [8])
0.5 µg/mL: MIC (Staphylococcus aureus [7]) | MIC50 (Citrobacter)
0.25 µg/mL: MIC (Klebsiella pneumoniae [27]) | MIC (Escherichia coli [31])
4 µg/mL: MIC (Pseudomonas aeruginosa [2]) | MIC (Pseudomonas aeruginosa [6]) | MIC (Staphylococcus aureus [21]) | MIC50 (Proteus mirabilis)
